According to ChEMBL document CHEMBL1129933, “Tyrosine kinase inhibitors. 6. Structure-activity relationships among N- and 3-substituted 2,2'-diselenobis(1H-indoles) for inhibition of protein tyrosine kinases and comparative in vitro and in vivo studies against selected sulfur congeners” (J Med Chem, 1997):

Tests used:
[1] = Inhibition of Src tyrosine kinase using peptide substrate
How it was run: (§1)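 v-src kinase inhibition kinetics were run with either ATP or the Glu/Tyr peptide polymer substrate varied. Ki (µM) was obtained by nonlinear regression using Cleland's equations. Inhibition type was assigned by comparing Ki values from slope and intercept determinations.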

[2] = target: T1, Epidermal growth factor receptor (Homo sapiens, UniProt P00533); experiment: Inhibition of epidermal growth factor receptor (EGFr)
[3] = Inhibition of Src tyrosine kinase using ATP substrate; how it was run: as §1
[4] = target: T2, Platelet-derived growth factor receptor beta (Mus musculus, UniProt P05622); experiment: Inhibition of Platelet-derived growth factor receptor beta (PDGFr)
How it was run: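 Full-length mouse PDGF-β receptor was overexpressed in baculovirus-infected insect cells and assayed as cell lysates. Read-out was 32P-phosphate transfer from ATP into TCA-precipitable poly(Glu,Tyr) 4:1. IC50 values are means of duplicates from at least two separate experiments.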

[5] = Inhibition of Src tyrosine kinase
How it was run: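 v-src protein came from baculovirus-infected insect cells. Kinase activity was measured as 32P incorporation from ATP into TCA-precipitable random Glu/Tyr (4:1) copolymer. IC50 values are means of duplicates from at least two separate experiments.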

[6] = target: T1, Epidermal growth factor receptor; experiment: Inhibition of epidermal growth factor receptor (EGFr) using ATP substrate
How it was run: (§2)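 EGFr came from membrane vesicles shed by human A431 carcinoma cells. Activity was measured as 32P-phosphate transfer from ATP into a TCA-precipitable glutamate/tyrosine (4:1) random copolymer. ATP or peptide polymer substrate was varied. Ki was obtained by nonlinear regression with Cleland's equations, comparing slope and intercept determinations to assign the inhibition type.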

[7] = target: T1, Epidermal growth factor receptor; experiment: Inhibition of epidermal growth factor receptor (EGFr) using peptide substrate; how it was run: as §2
[8] = Inhibition of mouse Swiss 3T3 fibroblasts proliferation; assay type: functional, cell-based
How it was run: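 Swiss 3T3 mouse fibroblast growth assay. IC50 is the concentration reducing cell growth rate by 50%, as the mean of duplicates from at least two separate experiments.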

C6 [9] = experiment: In vivo activity against C6 glioma xenograft, net cell kill at 1.8 mg/kg administered intraperitoneally for 9 days; assay type: functional; settings: route intraperitoneal
How it was run: (§3)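 […] C6 glioma xenograft, serially passaged in NCr nu/nu nude mice, implanted sc as tumor fragments in the right axilla on day 0. Mice weighed 18-22 g and were randomized. Dosing was ip bolus on a d1-9 daily schedule in 10% DMA in 50 mM lactic acid buffer, pH 4.0, by average cage weight. Weight change is the maximum treatment-related weight loss in the growth delay assay.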

C6 [10] = experiment: In vivo activity against C6 glioma xenograft, tumor growth delay (T-C, days) at 1.8 mg/kg ip dose for 9 days; settings: route intraperitoneal
A-431 [11] = experiment: In vivo activity against human A431 epidermoid xenograft, weight change after 0.5 mg/kg/day sc dose for 9-15 days; assay type: functional; settings: route subcutaneous
How it was run: (§4)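 Nude mice (NCr nu/nu, 18-22 g) bearing sc A431 fragments in the right axilla (day 0) received continuous sc infusion from an Alzet miniosmotic pump implanted under ketamine-xylazine. Pumps were removed or replaced under lidocaine-epinephrine for longer therapy, in 7-day and 27-day studies. Daily dose was the maximum deliverable without significant precipitation. Weight change was taken as the maximum treatment-related loss.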

A-431 [12] = experiment: In vivo activity against human A431 epidermoid xenograft, tumor growth delay (T-C) at 0.5 mg/kg/day administered subcutaneously for 9-15 days; settings: route subcutaneous
[13] = target: Fibroblast growth factor receptor (Mus musculus, UniProt P21803+Q03142+P16092+Q61851); experiment: Inhibition of fibroblast growth factor (bFGF)-mediated autophosphorylation of FGF-R in Swiss 3T3 mouse fibroblasts; assay type: functional
How it was run: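 Swiss 3T3 fibroblasts were treated 2 h with a range of compound concentrations, then stimulated for 5 min with growth factor (bFGF). Receptor tyrosine phosphorylation was read by extraction and western blotting.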

A-431 [14] = experiment: In vivo activity against human A431 epidermoid xenograft, net cell kill at 0.5 mg/kg/day administered subcutaneously for 9-15 days; assay type: functional; settings: route subcutaneous
How it was run: (§5)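 Nude mice (NCr nu/nu), 18-22 g, randomized, implanted sc in the right axilla with serially passaged A431 tumor fragments on day 0. Dosing was by ip bolus or continuous sc Alzet miniosmotic pump infusion, by average cage weight. Vehicle was distilled H2O or 10% DMA in 50 mM lactic acid buffer, pH 4.0, depending on compound. Net cell kill = net log reduction in tumor burden between first and last treatments.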

A-431 [15] = experiment: In vivo activity against human A431 epidermoid xenograft, net cell kill at 0.5 mg/kg/day administered subcutaneously for 1-27 days; assay type: functional; settings: route subcutaneous; how it was run: as §5
[16] = Inhibition of RNA synthesis; assay type: functional
How it was run: (§6)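 Log-phase cells were drug-treated for 2 h, then exposed for 2 h to 1 µM [methyl-3H]thymidine (DNA), [5-3H]uridine (RNA) or (S)-[4,5-3H]leucine (protein), each at 1 µCi/nmol. Cells were trypsinized into ice-cold 15% TCA, and precipitates were collected on glass-fibre filters, washed, and counted by scintillation.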

[17] = Inhibition of protein synthesis; assay type: functional; how it was run: as §6
[18] = Inhibition of DNA synthesis; assay type: functional; how it was run: as §6
[19] = target: Epidermal growth factor receptor (Mus musculus) (UniProt Q01279); experiment: Inhibition of epidermal growth factor receptor (EGFr) autophosphorylation
C6 [20] = experiment: In vivo activity against C6 glioma xenograft, weight change after 1.8 mg/kg ip dose for 9 days; assay type: functional; settings: route intraperitoneal; how it was run: as §3
[21] = target: T2, Platelet-derived growth factor receptor beta; experiment: Inhibition of platelet-derived growth factor receptor (PDGFr) autophosphorylation; assay type: functional
How it was run: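 Swiss 3T3 fibroblasts were treated 2 h with a range of compound concentrations, then stimulated 5 min with growth factor. Receptor tyrosine phosphorylation was assessed by cell extraction and western blotting.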

A-431 [22] = experiment: In vivo activity against human A431 epidermoid xenograft, tumor growth delay (T-C, days) at 0.5 mg/kg/day administered subcutaneously for 1-27 days; settings: route subcutaneous
A-431 [23] = experiment: In vivo activity against human A431 epidermoid xenograft, weight change after 0.5 mg/kg/day sc dose for 1-27 days; assay type: functional, organism-based; how it was run: as §4

T2 sequence (P05622 whole entry): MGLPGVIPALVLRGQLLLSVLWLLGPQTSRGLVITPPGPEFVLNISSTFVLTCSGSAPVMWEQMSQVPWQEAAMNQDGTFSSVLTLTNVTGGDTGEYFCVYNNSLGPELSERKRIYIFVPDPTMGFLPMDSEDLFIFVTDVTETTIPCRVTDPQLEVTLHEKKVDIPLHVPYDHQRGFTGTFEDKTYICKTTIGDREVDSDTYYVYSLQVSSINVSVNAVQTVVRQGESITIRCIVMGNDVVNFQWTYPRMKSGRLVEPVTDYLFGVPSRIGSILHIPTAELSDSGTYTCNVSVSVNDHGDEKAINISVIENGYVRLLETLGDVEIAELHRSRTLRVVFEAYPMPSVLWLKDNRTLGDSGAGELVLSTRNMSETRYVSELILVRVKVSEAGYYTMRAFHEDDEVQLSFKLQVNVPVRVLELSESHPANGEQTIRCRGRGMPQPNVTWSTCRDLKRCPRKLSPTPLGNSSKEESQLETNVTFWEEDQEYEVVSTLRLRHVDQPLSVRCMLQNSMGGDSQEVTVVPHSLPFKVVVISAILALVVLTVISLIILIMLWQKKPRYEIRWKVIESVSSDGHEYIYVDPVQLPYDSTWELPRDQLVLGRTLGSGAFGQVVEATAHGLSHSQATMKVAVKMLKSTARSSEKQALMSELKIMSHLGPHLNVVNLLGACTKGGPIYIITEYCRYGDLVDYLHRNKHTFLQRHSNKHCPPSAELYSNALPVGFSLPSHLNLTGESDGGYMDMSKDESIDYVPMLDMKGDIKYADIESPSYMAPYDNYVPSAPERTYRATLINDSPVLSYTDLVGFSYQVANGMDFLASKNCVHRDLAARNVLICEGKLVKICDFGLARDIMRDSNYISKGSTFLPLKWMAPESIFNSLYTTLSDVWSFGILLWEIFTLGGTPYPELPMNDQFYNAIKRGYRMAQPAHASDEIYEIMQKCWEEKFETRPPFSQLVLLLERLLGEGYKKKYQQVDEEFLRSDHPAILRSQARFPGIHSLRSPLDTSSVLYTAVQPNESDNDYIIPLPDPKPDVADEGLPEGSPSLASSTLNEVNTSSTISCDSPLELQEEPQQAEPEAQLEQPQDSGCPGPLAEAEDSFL
T1 sequence (P00533 whole entry): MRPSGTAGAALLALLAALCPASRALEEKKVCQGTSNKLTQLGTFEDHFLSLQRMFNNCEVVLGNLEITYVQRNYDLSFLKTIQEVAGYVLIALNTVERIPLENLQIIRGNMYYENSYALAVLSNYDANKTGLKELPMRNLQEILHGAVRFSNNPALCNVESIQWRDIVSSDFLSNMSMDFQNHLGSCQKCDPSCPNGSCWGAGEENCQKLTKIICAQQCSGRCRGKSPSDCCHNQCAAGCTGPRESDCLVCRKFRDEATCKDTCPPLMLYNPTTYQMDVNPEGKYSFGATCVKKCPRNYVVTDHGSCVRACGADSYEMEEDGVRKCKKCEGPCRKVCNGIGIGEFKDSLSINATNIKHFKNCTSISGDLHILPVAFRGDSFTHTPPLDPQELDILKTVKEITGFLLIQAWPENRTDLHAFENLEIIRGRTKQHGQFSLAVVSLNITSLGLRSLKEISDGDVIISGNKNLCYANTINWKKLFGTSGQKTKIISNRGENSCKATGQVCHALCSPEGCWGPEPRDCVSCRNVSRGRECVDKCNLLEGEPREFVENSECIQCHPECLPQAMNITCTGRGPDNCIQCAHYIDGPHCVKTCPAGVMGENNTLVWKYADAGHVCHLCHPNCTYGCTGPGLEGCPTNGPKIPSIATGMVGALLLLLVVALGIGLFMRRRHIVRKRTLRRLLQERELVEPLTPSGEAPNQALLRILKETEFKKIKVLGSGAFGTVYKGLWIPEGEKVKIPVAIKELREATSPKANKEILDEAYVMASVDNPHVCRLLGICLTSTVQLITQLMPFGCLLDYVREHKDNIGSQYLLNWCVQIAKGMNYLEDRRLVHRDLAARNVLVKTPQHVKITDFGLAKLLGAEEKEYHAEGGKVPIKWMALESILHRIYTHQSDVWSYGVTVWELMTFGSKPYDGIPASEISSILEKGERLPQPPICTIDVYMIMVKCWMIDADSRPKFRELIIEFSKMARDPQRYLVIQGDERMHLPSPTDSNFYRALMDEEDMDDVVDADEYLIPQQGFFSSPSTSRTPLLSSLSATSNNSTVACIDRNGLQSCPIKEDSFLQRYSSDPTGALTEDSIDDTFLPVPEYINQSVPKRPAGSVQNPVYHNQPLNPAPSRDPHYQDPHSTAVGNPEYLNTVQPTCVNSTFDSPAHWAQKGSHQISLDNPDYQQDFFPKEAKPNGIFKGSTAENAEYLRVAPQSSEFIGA
Epidermal growth factor receptor (Mus musculus), sequence (Q01279 whole entry, looked up): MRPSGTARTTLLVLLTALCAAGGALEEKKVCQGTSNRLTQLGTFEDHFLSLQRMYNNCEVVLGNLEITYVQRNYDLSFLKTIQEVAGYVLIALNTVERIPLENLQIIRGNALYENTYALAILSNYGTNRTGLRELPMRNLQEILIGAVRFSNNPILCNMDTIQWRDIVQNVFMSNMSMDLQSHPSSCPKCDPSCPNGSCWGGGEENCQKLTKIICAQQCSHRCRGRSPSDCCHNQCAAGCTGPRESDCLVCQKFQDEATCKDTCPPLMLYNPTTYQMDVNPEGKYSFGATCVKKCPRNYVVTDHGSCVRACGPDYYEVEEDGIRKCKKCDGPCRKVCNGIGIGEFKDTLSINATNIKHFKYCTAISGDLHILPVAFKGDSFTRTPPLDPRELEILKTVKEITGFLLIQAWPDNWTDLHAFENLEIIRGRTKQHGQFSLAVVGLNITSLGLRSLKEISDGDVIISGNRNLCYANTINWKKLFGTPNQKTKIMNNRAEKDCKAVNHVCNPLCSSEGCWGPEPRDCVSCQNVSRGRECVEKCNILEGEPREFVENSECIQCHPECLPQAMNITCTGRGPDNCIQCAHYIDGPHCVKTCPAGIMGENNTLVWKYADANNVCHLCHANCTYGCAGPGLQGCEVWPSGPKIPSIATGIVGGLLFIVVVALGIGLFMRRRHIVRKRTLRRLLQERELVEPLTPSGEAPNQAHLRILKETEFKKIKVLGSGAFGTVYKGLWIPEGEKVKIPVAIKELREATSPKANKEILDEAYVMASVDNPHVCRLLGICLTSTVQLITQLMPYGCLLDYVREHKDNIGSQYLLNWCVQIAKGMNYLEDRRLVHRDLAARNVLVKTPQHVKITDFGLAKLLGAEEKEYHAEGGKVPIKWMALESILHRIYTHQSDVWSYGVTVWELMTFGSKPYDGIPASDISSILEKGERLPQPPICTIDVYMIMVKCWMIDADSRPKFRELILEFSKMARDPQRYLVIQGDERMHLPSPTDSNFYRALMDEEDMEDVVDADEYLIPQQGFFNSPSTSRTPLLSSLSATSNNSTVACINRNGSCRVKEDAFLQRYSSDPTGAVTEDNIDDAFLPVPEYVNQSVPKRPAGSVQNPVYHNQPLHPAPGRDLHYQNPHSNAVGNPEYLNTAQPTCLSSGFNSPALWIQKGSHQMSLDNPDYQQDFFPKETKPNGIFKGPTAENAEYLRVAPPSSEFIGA

**Q.** For `CNC(=O)c1c(SSc2c(C(=O)NC)c3ccccc3n2C)n(C)c2ccccc12`, which Ki [1] is on record?
**A.** 1.4 µM

**Q.** And the IC50 [2]?
**A.** 6.9 µM

**Q.** And the Ki [3]?
**A.** 8 µM

**Q.** What about the IC50 [4] of the same molecule?
**A.** 28.1 µM

**Q.** What about the IC50 [5] of the same molecule?
**A.** 6.7 µM

**Q.** What about the Ki [6] of the same molecule?
**A.** 2.3 µM

**Q.** And the Ki [7]?
**A.** 3.9 µM

**Q.** Which results are given for `CNC(=O)c1c([Se][Se]c2c(C(=O)NC)c3ccccc3n2C)n(C)c2ccccc12`?
**A.** Ki [1]: 0.6 µM; IC50 [2]: 6.1 µM; Ki [3]: 0.8 µM; IC50 [4]: 4.7 µM; IC50 ([8]; Mus musculus): 5.5 µM; IC50 [5]: 0.4 µM; Ki [6]: 3.1 µM; Ki [7]: 3.9 µM

**Q.** With `N[C@H](Cc1c([Se][Se]c2[nH]c3ccccc3c2C[C@H](N)C(=O)NCc2ccccc2)[nH]c2ccccc12)C(=O)NCc1ccccc1` (stereo in doubt; 33) [listing 1 of 2 here] as the molecule, how does the Net cell kill (C6 [9]) read?
**A.** -0.2 log10

**Q.** What about the T-C (C6 [10]) of the same molecule?
**A.** 2 days

**Q.** What about the Weight change (A-431 [11]) of the same molecule?
**A.** -0.2 g

**Q.** What about the T-C (A-431 [12]) of the same molecule?
**A.** 2.2 days

**Q.** And the IC50 [13]?
**A.** 0.2 µM

**Q.** And the Net cell kill (A-431 [14])?
**A.** -0.2 log10

**Q.** What about the Net cell kill (A-431 [15]) of the same molecule?
**A.** -0.4 log10

**Q.** What about the IC50 [2] of the same molecule?
**A.** 0.9 µM

**Q.** And the IC50 [16]?
**A.** 0.35 µM

**Q.** What about the IC50 [17] of the same molecule?
**A.** 0.17 µM

**Q.** And the IC50 [18]?
**A.** 0.18 µM

**Q.** And the IC50 [4]?
**A.** 14.1 µM

**Q.** What about the IC50 [19] of the same molecule?
**A.** 4.2 µM

**Q.** What about the Weight change (C6 [20]) of the same molecule?
**A.** -0.9 g

**Q.** What about the IC50 ([8]; Mus musculus) of the same molecule?
**A.** 0.54 µM

**Q.** And the IC50 [5]?
**A.** 2 µM

**Q.** And the IC50 [21]?
**A.** 0.57 µM

**Q.** What about the T-C (A-431 [22]) of the same molecule?
**A.** 10.8 days

**Q.** What does the source list for `Cn1c([Se][Se]c2c(C(=O)O)c3ccccc3n2C)c(C(=O)O)c2ccccc21`?
**A.** IC50 [4]: 17.4 µM; IC50 ([8]; Mus musculus): 8 µM; IC50 [5]: 2.4 µM

**Q.** With `CCN(CC)CCNC(=O)c1c([Se][Se]c2[nH]c3ccccc3c2C(=O)NCCN(CC)CC)[nH]c2ccccc12` as the molecule, how does the IC50 [4] read?
**A.** 12.8 µM

**Q.** What about the IC50 ([8]; Mus musculus) of the same molecule?
**A.** 8 µM

**Q.** And the IC50 [5]?
**A.** 3.6 µM

**Q.** Which IC50 [4] does the source give for `CNC(=O)c1c([Se][Se]c2[nH]c3ccccc3c2C(=O)NC)[nH]c2ccccc12` here?
**A.** 8 µM

**Q.** What about the IC50 ([8]; Mus musculus) of the same molecule?
**A.** 1 µM

**Q.** What about the IC50 [5] of the same molecule?
**A.** 2.8 µM

**Q.** Which results are given for `CCN(CC)CCn1c([Se][Se]c2c(C(=O)NC)c3ccccc3n2CCN(CC)CC)c(C(=O)NC)c2ccccc21`?
**A.** IC50 [4]: 50 µM; IC50 [5]: 1.7 µM

**Q.** Which Weight change (A-431 [23]) does the source give for `N[C@H](Cc1c([Se][Se]c2[nH]c3ccccc3c2C[C@H](N)C(=O)NCc2ccccc2)[nH]c2ccccc12)C(=O)NCc1ccccc1` (stereo in doubt; 33) [listing 2 of 2 here] here?
**A.** Weight gain

**Q.** With `N[C@H](Cc1c([Se][Se]c2[nH]c3ccccc3c2C[C@H](N)C(=O)NCc2ccccc2)[nH]c2ccccc12)C(=O)NCc1ccccc1` (stereo in doubt; 34) as the molecule, how does the IC50 [2] read?
**A.** 1.3 µM

**Q.** What about the IC50 [4] of the same molecule?
**A.** 25.5 µM

**Q.** And the IC50 [8]?
**A.** 0.6 µM

**Q.** And the IC50 [5]?
**A.** 3.8 µM

**Q.** And the Ki [6]?
**A.** 2.7 µM

**Q.** What about the Ki [7] of the same molecule?
**A.** 5.6 µM

**Q.** Which results are given for `Cn1c([Se][Se]c2c(C(=O)OC(C)(C)C)c3ccccc3n2C)c(C(=O)OC(C)(C)C)c2ccccc21`?
**A.** IC50 [2]: > 100 µM; IC50 [4]: > 31 µM; IC50 [5]: 1.5 µM

**Q.** For `CCN(CC)CCNC(=O)c1c([Se][Se]c2c(C(=O)NCCN(CC)CC)c3ccccc3n2C)n(C)c2ccccc12`, which IC50 [4] is on record?
**A.** 3.4 µM

**Q.** What about the IC50 ([8]; Mus musculus) of the same molecule?
**A.** 19.5 µM

**Q.** And the IC50 [5]?
**A.** 1.8 µM

**Q.** For `O=C(NCc1ccccc1)[C@H](Cc1c([Se]c2[nH]c3ccccc3c2C[C@@H](NC(=O)C(F)(F)F)C(=O)NCc2ccccc2)[nH]c2ccccc12)NC(=O)C(F)(F)F`, which IC50 [2] is on record?
**A.** > 50 µM

**Q.** And the IC50 [4]?
**A.** > 50 µM

**Q.** And the IC50 [5]?
**A.** > 50 µM

**Q.** Which IC50 [2] does the source give for `O=C(NCc1ccccc1)[C@H](Cc1c([Se][Se]c2[nH]c3ccccc3c2C[C@@H](NC(=O)C(F)(F)F)C(=O)NCc2ccccc2)[nH]c2ccccc12)NC(=O)C(F)(F)F` here?
**A.** 7 µM

**Q.** What about the IC50 [4] of the same molecule?
**A.** > 50 µM

**Q.** What about the IC50 [5] of the same molecule?
**A.** 6.2 µM
